Source: ChEMBL document CHEMBL2046350, “Bahamaolides A and B, antifungal polyene polyol macrolides from the marine actinomycete Streptomyces sp” (J Nat Prod, 2012)
≈ marks a conversion by molar mass, not a printed value. Calls of active or inactive are those of the source. No cut-off for these calls is given here.

Key:
Candida albicans [1] = experiment: Inhibition of candida albicans ICL assessed as formation of glyoxylate phenylhydrazone at 100 ug/ml after 30 mins by Dixon and Kornberg's method
Aspergillus fumigatus = experiment: Antifungal activity against Aspergillus fumigatus HIC 6094 after 48 to 72 hrs; type: functional
Procedure, shortened: (§1)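 Candida albicans grown in YPD (1% yeast extract, 2% peptone, 2% dextrose) 48 h at 28 °C, harvested, washed twice with water; moulds grown on potato dextrose agar 2 weeks at 28 °C, spores washed and resuspended in PDB. Broth microdilution in PDB (10⁴ cells/mL) with compound added in 5% DMSO (0.5% DMSO solvent control); 28 °C, 48–72 h; MIC = lowest concentration inhibiting growth.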

Trichophyton rubrum = experiment: Antifungal activity against Trichophyton rubrum IFO 9185 after 48 to 72 hrs; type: functional; procedure, shortened: as §1
[2] = system: Trichophyton mentagrophytes; experiment: Antifungal activity against Trichophyton mentagrophytes IFO4 0996 after 48 to 72 hrs; type: functional; procedure, shortened: as §1
Candida albicans [3] = experiment: Antifungal activity against Candida albicans ATCC 10231 after 48 to 72 hrs; type: functional; procedure, shortened: as §1
[4] = Inhibition of candida albicans ICL assessed as formation of glyoxylate phenylhydrazone after 30 mins by Dixon and Kornberg's method
Staphylococcus aureus = experiment: Antibacterial activity against Staphylococcus aureus ATCC 6538p; type: functional, organism-based
Bacillus subtilis = experiment: Antibacterial activity against Bacillus subtilis ATCC 6633; type: functional, organism-based
Micrococcus luteus = experiment: Antibacterial activity against Micrococcus luteus IFO 12708; type: functional, organism-based
Salmonella typhimurium = experiment: Antibacterial activity against Salmonella typhimurium ATCC 14028; type: functional, organism-based; settings: Salmonella enterica subsp. enterica serovar Typhimurium
Proteus vulgaris = experiment: Antibacterial activity against Proteus vulgaris ATCC 3851; type: functional, organism-based
Escherichia coli = experiment: Antibacterial activity against Escherichia coli ATCC 35270; type: functional, organism-based
A549 = experiment: Cytotoxicity against human A549 cells at 100 ug/ml; type: functional, cell-based
HCT-116 = experiment: Cytotoxicity against human HCT116 cells at 100 ug/ml; type: functional, cell-based
MDA-MB-231 = experiment: Cytotoxicity against human MDA-MB-231 cells at 100 ug/ml; type: functional, cell-based
SK-HEP1 = experiment: Cytotoxicity against human SKHEP1 cells at 100 ug/ml; type: functional, cell-based

SMILES | inhibition (Candida albicans [1]) | MIC (Aspergillus fumigatus) [mg/L] | MIC (Trichophyton rubrum) [mg/L] | MIC [2] [mg/L] | MIC (Candida albicans [3]) [mg/L] | IC50 [4] [µM] | Activity (Staphylococcus aureus) | Activity (Bacillus subtilis) | Activity (Micrococcus luteus) | Activity (Salmonella typhimurium) | Activity (Proteus vulgaris) | Activity (Escherichia coli) | Activity (A549) | Activity (HCT-116) | Activity (MDA-MB-231) | Activity (SK-HEP1) | Activity (Aspergillus fumigatus) | Activity (Trichophyton rubrum) | Activity [2] | Activity (Candida albicans [3])
C[C@@H]1[C@H](O)[C@@H](C)/C=C/C=C/C=C/C=C/C=C/C=C/C=C/[C@H](O[C@@H]2O[C@H](C)[C@@H](O)[C@H](N)[C@@H]2O)C[C@@H]2O[C@](O)(C[C@@H](O)C[C@@H](O)[C@H](O)CC[C@@H](O)C[C@@H](O)CC(=O)O[C@H]1C)C[C@H](O)[C@H]2C(=O)O | inactive | – | – | – | – | – | – | – | – | – | – | – | – | – | – | – | – | – | – | –
CC(C)[C@@H]1OC(=O)/C=C/C=C/C=C/C=C/C=C/C=C/C[C@@H](O)C[C@H](O)C[C@H](O)C[C@H](O)C[C@@H](O)C[C@H](O)C[C@@H](O)C[C@@H](O)C[C@@H](O)CC[C@@H]1C [BAHAMAOLIDE A] | – | 12.5 (≈ 17.6 µM) | 12.5 (≈ 17.6 µM) | 12.5 (≈ 17.6 µM) | 12.5 (≈ 17.6 µM) | 10.8 | inactive | inactive | inactive | inactive | inactive | inactive | inactive | inactive | inactive | inactive | – | – | – | –
CC(C)[C@@H]1OC(=O)/C=C/C=C/C=C/C=C/C=C/C=C\C[C@@H](O)C[C@H](O)C[C@H](O)C[C@H](O)C[C@@H](O)C[C@H](O)C[C@@H](O)C[C@@H](O)C[C@@H](O)CC[C@@H]1C [BAHAMAOLIDE B] | – | – | – | – | – | 127 | inactive | inactive | inactive | inactive | inactive | inactive | inactive | inactive | inactive | inactive | inactive | inactive | inactive | inactive
